In the data set the test system is MS2 coat protein. As to the kind of experiment: apparent Kd, MS2 coat protein; higher = weaker binding; RNA-MaP array; FMN 200 µM where present. The gist of the method: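 Two titrations, one without ligand and one with constant ligand, were run with SNAP-549-labelled MS2 coat protein from 0.7 or 1.5 nM, doubling to 3 µM. The targets were designs transcribed by stalled E. coli RNA polymerase on Illumina sequencing-chip clusters, in 100 mM Tris-HCl pH 7.5, 80 mM KCl, 4 mM MgCl2, BSA, DTT, yeast tRNA and Tween-20. The apparent Kd is the median of filtered per-cluster binding-curve fits, with green signal normalised to red-channel RNA signal and control-cluster median Fmax.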

[1] abbreviates: designed as: OFF switch for flavin mononucleotide, no ligand.
Setting [2] is: ligand present: flavin mononucleotide, designed as: OFF switch for flavin mononucleotide.
Where [3] appears, read: designed as: ON switch for flavin mononucleotide, no ligand.
Where [4] appears, read: ligand present: flavin mononucleotide, designed as: ON switch for flavin mononucleotide.

What is called apparent Kd is the concentration giving half-maximal binding under the conditions of the assay. In the case of “AUCAGCUCGUCAGGAUAUACGUCACUGGGUCAGCAGUGUGGUAAGAUCACAUGAGGAUCACCCAUGUAGAAGGGACGAGCUGAU”, the “apparent Kd” value by setting is: under setting [1], 66.3 nM; under setting [2], 483 nM.

As to “AGACCGCUACGCCGGUUUGACGCACAGGAUAUGCGGUUACAUGAGGAUCACCCAUGUGGCCAUGAGUAGAAGGGUGGUUCGUCC”, the “apparent Kd” value stood at 49.9 nM under setting [3] and 39.1 nM under setting [4].

As to “GUUUAGUGAGGAUAUGUGGCUUCGAUCGUGCGCGGUCGGCUACAGAAGGCACAUGAGGAUCACCCAUGUUCCUC”, the “apparent Kd” value by setting is: under setting [1], 37.1 nM; under setting [2], 506 nM.

For “UCAUGAAGGGCAGGAUAUGGACAUGAGGAUCACCCAUGUACAUGGGAUAAUAUACUAAAUUAAUACUAGAAGGGUUACAUAAAU”, the “apparent Kd” value turned out to be 37.2 nM under setting [1] and 24.6 nM under setting [2].

Take “AACAAGUGAGGAUAUGAAAAUACAACAAACAAACAUCUACAUCAGAAGGCACAUGAGGAUCACCCAUGUUAAUC”: the “apparent Kd” value is, setting by setting: under setting [1], 20.9 nM; under setting [2], 23.2 nM.

For the sequence “GGACGUGUCGUUUACAUGAGGAUCACCCAUGUCGAUAGACAUGAGGAUAUGGAUCCGAAUCGGAUCCAGAAGGCAUGCACGUCC”, the “apparent Kd” value under setting [3] was found to be 260 nM and the “apparent Kd” value under setting [4] turned out to be 26.8 nM.

As for “AGUUAAUAUCGAGGAUAUAAGUCUAAGACAUGAGGAUCACCCAUGUGUGUCUUAGAAGGCGAUAUUAACAGCAUGUUACAUGCA”, the “apparent Kd” value under setting [3] is 48.3 nM and the “apparent Kd” value under setting [4] was 8.07 nM.

Turning to “AAUAACGGAGCUACAUGAGGAUCACCCAUGUACGGGUGAUCCUAGGAUAUGCCCGCAACUAUGUCGCAGAAGGAGGGUUGCCCA”, the “apparent Kd” value by setting is: under setting [3], 20.4 nM; under setting [4], 39.7 nM.

With “ACGUACUGAGGAUAUACGAACAUGUCAAAAGACGUGAAGGGACAUGAGGAUCACCCAUGUAGAAGGCAGUACGA”, the “apparent Kd” value was 42.2 nM under setting [1] and 194 nM under setting [2].

For “CUCAUGAGAGGAUAUACAUGAGGAUCACCCAUGUGGUCAUCUCCUCGGGCUCCAUUACGUAGAAGGCUCAUUUG”, the “apparent Kd” value amounted to 41.4 nM under setting [1] and 88.4 nM under setting [2].

Turning to “CCAUUCAGAGGAUAUGCGCAUAGAUAAGACUUUUUUUCUUAACAUGAGGAUCACCCAUGUAGAAGGCUGUACCC”, the “apparent Kd” value was found to be 21.6 nM under setting [1] and 19.4 nM under setting [2].

Regarding “UUUGAAUAGGUAGGAUAUACUUUCAAUUUUCUUUUCCUUACAUGAGGAUCACCCAUGUUUACAUUGUAGAAGGACCUCAUUGAU”, the “apparent Kd” value was determined as 215 nM under setting [1] and 173 nM under setting [2].

For “UUUUUGUGAGGAUAUCAGUAGUAAAUAAAUAAAAUAACUACUGAGAAGGCACAUGAGGAUCACCCAUGUUCUUU”, the “apparent Kd” value was found to be 18.9 nM under setting [1] and 49.6 nM under setting [2].

With “AAGACACAUGAGGAUCACCCAUGUCAAGAGAGACGAGGAUAUCUGAAAAAAAAAAAAAAAGGAGAAGGCGUGAAAA”, the “apparent Kd” value under setting [3] is 109 nM and the “apparent Kd” value under setting [4] came out at 51.1 nM.

As to “GGACGUCACAUCUACAUGAGGAUCACCCAUGUCAAAAGACAUGAGGAUAUGCUUCCUAAUUGGAAGCAGAAGGCAUGGACGUCC”, the “apparent Kd” value by setting is: under setting [3], 1210 nM; under setting [4], 67.5 nM.

“AAAAAAAAAACUGAGGAUAUGAAAUAAUAGACAUGAGGAUCACCCAUGUUUUCGGUCGAAAAAAUGCAGAAGGCAGAAAAAAAAAA”: the “apparent Kd” value is 31.6 nM under setting [3] and 29.1 nM under setting [4].

Turning to “GUGGGUGAUGGAGGAUAUGACGACGGGUUUUACAUGAGGAUCACCCAUGUGGCGUUCCGCAAAAGUCAGAAGGCCAGGUAUACU”, the “apparent Kd” value by setting is: under setting [3], 332 nM; under setting [4], 40.6 nM.

For “GGACAUGUCGUCUACAUGAGGAUCACCCAUGUCGAUAGACAUGAGGAUAUCGAUACAAAUUGUAUCGAGAAGGCAUGCAUGUCC”, the “apparent Kd” value was 44.9 nM under setting [3] and 23 nM under setting [4].

Turning to “AAGAAACAUGAGGAUCACCCAUGUCAGGAUAUGCAGGACUGACGAAAGUCAGUCCAAAGCAGAAGGGACUAGAA”, the “apparent Kd” value runs as follows: under setting [1], 60.7 nM; under setting [2], 81.8 nM.

As for “UAUGGUAAAGUCAGGAUAUACGUACGUCGUUCUAGGUAGAAGGGACAUGAGGAUCACCCAUGUAUGGUAGUGUU”, the “apparent Kd” value came to 90 nM under setting [1] and 88.9 nM under setting [2].

For “GGGUACAUCGGAGGAUAUCAUGUAAAUACAUGAGGAUCACCCAUGUUGAUGGAGACAUCGGAGAUUGAGAAGGCCGAUGUACCG”, the “apparent Kd” value reads like this: under setting [3], 41.9 nM; under setting [4], 6.03 nM.

For the sequence “AAAAGACAUGAGGAUCACCCAUGUAAAAACAUGAGAGGAUAUCAUCUGACUUCGGUCAGAUGAGAAGGCUCAUGUC”, the “apparent Kd” value worked out at 48.7 nM under setting [3] and 26.9 nM under setting [4].

With “UGUGUCAUCGAGAAGGCCUCAACAUGAGGAUCACCCAUGUUGUAAUAUGGGAGGAUAUCGAUGAUACAGCUACGUUUCGUAGCC”, the “apparent Kd” value came to 18.4 nM under setting [3] and 5.67 nM under setting [4].

Turning to “UUCGUGCAGCUUUGCUGUACGCGUACAUGAGGAUCACCCAUGUAGGAUAUGGUAGGCAUUGCUUACUAGAAGGAUAGUGUGAUC”, the “apparent Kd” value runs as follows: under setting [1], 124 nM; under setting [2], 32.2 nM.

For the sequence “GGUACUAUCACAGGAUAUGCUUUCCUUUGGGAAGCAGAAGGGUGUAACAUGAGGAUCACCCAUGUGGUGCCCGGGCGUGAGCCC”, the “apparent Kd” value came out at 51.7 nM under setting [3] and 14.8 nM under setting [4].

As for “AUCGGAAUGUAGAAGGGUGACAUGAGGAUCACCCAUGUUCAAAUGCGUUUUUCGGUAAUUGAUCCACAGGAUAUACUGUCCGUG”, the “apparent Kd” value runs as follows: under setting [3], 631 nM; under setting [4], 485 nM.

Take “CGAUAUACGACGGACGGAAACGUACAUGAGGAUCACCCAUGUAGAAGGCGAUCCGCAACGCGGAUUGAGGAUAUAUAGUAUACA”: the “apparent Kd” value under setting [1] came out at 20.7 nM and the “apparent Kd” value under setting [2] was 14.6 nM.

Take “GUAUAUAGUGUGAGGAUAUGCUGGUCCUUGGAUCAGCAGAAGGCACAUGAGGAUCACCCAUGUAGUUUAUUAUU”: the “apparent Kd” value by setting is: under setting [1], 25 nM; under setting [2], 80.3 nM.

Regarding “GGAUAGGACAGAGGAUAUACGUGCUAGAGAUACUAGCAAAAUAUCCUCACAUGAGGAUCACCCAUGUAGAAGGCUGUCCUAUCG”, the “apparent Kd” value reads like this: under setting [1], 18.1 nM; under setting [2], 79 nM.

“UAUGUUGUUGUGAGGAUAUACUUUGUUUGGUCGUAGUAGAAGGCACAUGAGGAUCACCCAUGUAGAUUUUUGGU”: the “apparent Kd” value was determined as 19.4 nM under setting [1] and 24.8 nM under setting [2].

As to “ACAGCGUGAGGAUAUACAUGAGGAUCACCCAUGUAUGGCAGGUUAUCCUGUCGUAUGUGUAGAAGGCACGCUGU”, the “apparent Kd” value under setting [1] worked out at 60.3 nM and the “apparent Kd” value under setting [2] is 73.7 nM.

On to “UGUCGGAGCAGAGGAUAUUACAUGAGGAUCACCCAUGUAUGAACCAUUAGCUGGAAACAGCAAUGUAAGAAGGCUGCUCCGACA”, for which the “apparent Kd” value stood at 5.37 nM under setting [1] and 10.4 nM under setting [2].

On to “AGCUGUGGCCGAGGAUAUCUAAUAAUCUCAACCGAAAUAUAAUCGGACAUGAGGAUCACCCAUGUAGAGAAGGCGGUCUCAGCA”, for which the “apparent Kd” value came to 36.2 nM under setting [1] and 92.8 nM under setting [2].

On to “ACAGCGUGAGGAUAUACAUGAGGAUCACCCAUGUGUGGCAGGUUAUCCUGUCAUGAGUGUAGAAGGCACGCUGU”, for which the “apparent Kd” value reads like this: under setting [1], 30 nM; under setting [2], 90.7 nM.

In the case of “UUUAUUUUGCAAGGAUAUGUUUAAUUUUAGUUUCCUUACACAUGAGGAUCACCCAUGUUAUACUUACAGAAGGUGCAUAAUUUU”, the “apparent Kd” value is, setting by setting: under setting [1], 173 nM; under setting [2], 94.6 nM.

“GAUCAACAUGAGGAUCACCCAUGUGAGGAUAUGAUACUAUGUACUUCGGUACAUAGUAUCAGAAGGCAUAUAAA”: the “apparent Kd” value is, setting by setting: under setting [1], 44.7 nM; under setting [2], 35.2 nM.

In the case of “UGUGUGUGACAGGAUAUGCUGGUUAUGAGACGGGUAGAAGGGUCUACAUGAGGAUCACCCAUGUGGCCGGUUGG”, the “apparent Kd” value reads like this: under setting [1], 19 nM; under setting [2], 21.2 nM.

In the case of “CUGUGACGGAUCCAGAAUUACAACAUGAGGAUCACCCAUGUACAGGAUAUAGGGUUGAUAGGCGCCUAGAAGGGUAUGAUCACG”, the “apparent Kd” value is 156 nM under setting [1] and 177 nM under setting [2].

Turning to “UUCGCUAAGGUGUAGCGAGACAUGCAAGAAGGGUGAAGAACAUGAGGAUCACCCAUGUAAUCCUUACAGGAUAUUGAUUGACGA”, the “apparent Kd” value reads like this: under setting [3], 307 nM; under setting [4], 181 nM.

For the sequence “AGCUGGUGACAGCAUCGAGCAAAACAUGAGGAUCACCCAUGUAGAAGGCUGUACGGUUACCGUACAGAGGAUAUACAUAGCUCG”, the “apparent Kd” value runs as follows: under setting [1], 7.15 nM; under setting [2], 10 nM.

With “UACCUGAGGCAAAGCUUUAGGUAUACAUGAGGAUCACCCAUGUAGGAUAUGGUAGGCUUUGCUUACCAGAAGGACAUGUUAAUA”, the “apparent Kd” value came to 17.3 nM under setting [1] and 56.3 nM under setting [2].

Consider “GUACUGAAGCUUUGCUUUAGUCGUACAUGAGGAUCACCCAUGUAGGAUAUGGUAGGCUUUGCCUACUAGAAGGAUAGAGUGAUC”, for which the “apparent Kd” value worked out at 89.2 nM under setting [1] and 33.9 nM under setting [2].

For the sequence “AGGAAUUUGUAGAAGGACGACUAUUAAGAUUUCGUAGGAUAUACUAUUUACAUGAGGAUCACCCAUGUUUAAAUGGAACAAUGU”, the “apparent Kd” value reads like this: under setting [1], 8.06 nM; under setting [2], 11.1 nM.

Turning to “AAAAAGACAGGAUAUACAUGAGGAUCACCCAUGUGAAAAAAAAAAAAAAAAAAAAAGUGUAGAAGGGUCAAAAA”, the “apparent Kd” value by setting is: under setting [1], 48.9 nM; under setting [2], 35.4 nM.

Take “GUGGCAUACUGAGGAUAUUCAUAUAAUAAAUAAACAUGAGGAUCACCCAUGUGGCGAAAGCCUUGGGAGAAGGCAGAAUGCUAC”: the “apparent Kd” value under setting [3] worked out at 521 nM and the “apparent Kd” value under setting [4] was found to be 46.7 nM.

As for “GGUUGACGACAAUUACAUGAGGAUCACCCAUGUUUUGGGAUGCAGGAUAUGUGGUAUAUUAAUUAACAGAAGGGCAAUAAUUUU”, the “apparent Kd” value reads like this: under setting [3], 37.3 nM; under setting [4], 39.3 nM.

For “GUAGCAACAUGAGGAUCACCCAUGUAGGAUAUCGCUAUUGUAAUCAUGAAACAUGAUUACAAUAGCGAGAAGGACAUAUGCUAC”, the “apparent Kd” value is, setting by setting: under setting [1], 6.93 nM; under setting [2], 10.2 nM.

“GGAUAGGACAGAGGAUAUACGUGCUAGUGAUACUAGCAAAAUUUCCUCACAUGAGGAUCACCCAUGUAGAAGGCUGUCCUAUCG”: the “apparent Kd” value by setting is: under setting [1], 15.5 nM; under setting [2], 453 nM.

(Values after the EternaBench riboswitch data.)
